Screening results deposited in PubChem BioAssay by several laboratories.
This is one part of a sample in which hits are shown more often than they occur.
CHOP inh = CHOP inhibition in unfolded protein response; CHO-K1 CHOP-promoter luciferase, tunicamycin-induced, 15-18 h; inhibition, % at 10 µM; 220,000 compounds, 3.8% hits; AID 2732;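 active = compounds that reduced the stress-induced luciferase reporter signal by more than about 70% of percent inhibition, limit read from the data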;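 note: 0% = tunicamycin plus vehicle and 100% = wells without tunicamycin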
CHOP UPR activ = activators of apoptotic arm of unfolded protein response (CHOP); 330,000 compounds, 0.34% hits; CHO-CHOP luciferase reporter, UPR activation, luminescence; percent of tunicamycin response over DMSO baseline; AID 449763; activation, % at 10 µM;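 active = at 10 µM dose, activation of 40% or more, normalized to positive control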;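 note: 100% = tunicamycin at 10 µg/mL and 0% = DMSO alone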
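Evaluation: % reporter activation, DMSO baseline versus tunicamycin full activation; System: CHO-CHOP luciferase reporter cell line; Input: 500 cells/well; Incubation: 6 h compound treatment, 37 °C; Measured by: Steady-Glo luciferase luminescence; Dosing: one dose, 10 µM in 0.5% DMSO; Buffer or medium: F12 medium, 10% FBS; Benchmarks: positive tunicamycin 10 µg/mL, negative DMSO alone.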
UPR XBP1 act = activators of adaptive arm of unfolded protein response (XBP1) | AID 463104 | activation, % at 20 µM | CHO-XBP1 luciferase reporter, IRE1-XBP1 UPR activation, luminescence; percent of tunicamycin response, DMSO as zero | 330,000 compounds, 0.33% hits;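 active = versus positive control, 20 µM dose yields 30% or more activation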;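 note: 100% = tunicamycin at 10 µg/mL and 0% = DMSO only wells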
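Material: CHO cell line with stable XBP1 luciferase reporter; schedule: 16-18 h cell attachment at 37 °C, then 6 h compound exposure; signal: glow luminescence from Steady-Glo reagent; medium: serum-containing F12 medium, 10% FBS; benchmarks: tunicamycin 10 µg/mL and vehicle-only wells; read-out: percent activation relative to tunicamycin reference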
Dynein cargo inh = dynein cargo transport inhibition; 3617.4 mouse cells, GR-EGFP nuclear translocation imaging; test concentration mostly 20 µM; stimulated with dexamethasone, 1 µM; hits give low values; z-score, hits read low; 220,000 compounds, 0.47% hits;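 active = plate z-score of nuclear minus cytoplasmic receptor signal below a set negative limit, without overly bright fluorescence or cell loss, cut at about -3.5 in these data, passing the limit was not always enough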;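 note: z-score of nuclear minus cytoplasmic ring GR-EGFP intensity difference per well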
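Buffer or medium – tet-free medium with charcoal-stripped serum · Signal – automated 10x imaging of fixed Hoechst-stained cells · Also added – dexamethasone agonist, 1.0 µM final, for 30 min · Incubation – induction 48 h, compound 1 h, agonist 30 min · Read-out – GR-EGFP nuclear translocation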
T cruzi inh = T. cruzi replication inhibition | inhibition, % (concentration not given with the values) | AID 1885 | 300,000 compounds, 1.4% hits | T. cruzi beta-gal in NIH3T3, luminescence, 90 h;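 active = mean inhibition across valid replicates above about 55%, limit read from the data; inconclusive = mean below that limit but half or more replicates reach it; inactive = mean below it, under half of replicates reach it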;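 note: signal also drops with host cell toxicity which is not excluded here; 0% = plate median of DMSO wells and 100% = zero luminescence signal; higher percent means less beta-gal luminescence so fewer parasites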
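System: mouse NIH/3T3 fibroblasts infected with β-gal-expressing T. cruzi Tulahuen C4 / Input: NIH/3T3 cells, 5,000 per well / Buffer or medium: Low-serum DMEM with 2% FBS / Probe or stimulus: 5000 reporter trypomastigotes per well / Schedule: ≥90 h infection period, 3 h prior cell attachment / Measured by: GalScreen luminescence, 60 min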
Lmaj promast = Leishmania major promastigote growth inhibition; Leishmania major promastigotes, resazurin fluorescence viability; inhibition, % at 10 µM; 200,000 compounds, 9% hits; AID 1063; in the data active = inhibition above about 50%;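 note: promastigotes grown with compound for 44 hours at 28 °C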
CHOP inh conf = confirmation of CHOP induction inhibitors. shares compounds with CHOP inh. CHO-CHOP promoter luciferase reporter, tunicamycin-induced, luminescence. inhibition, % at 10 µM. 2,100 compounds, 45% hits;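 active = mean of three repeat readings of reporter signal inhibition above a set limit, cut at about 70% in these data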;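 note: 0% = tunicamycin plus vehicle and 100% = wells lacking tunicamycin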
An asterisk follows results filed as active; u = inconclusive; x = no result given.

SMILES	CHOP inh	CHOP UPR activ	UPR XBP1 act	Dynein cargo inh	T cruzi inh	Lmaj promast	CHOP inh conf
O=C(Nc1ccc(F)cc1)Nc1nnc(-c2ccco2)s1	96*	5	1	-0.83	3	-5	12
Cc1ccc(C)c(NC(=S)NC(NC(=O)Cc2ccccc2)C(Cl)(Cl)Cl)c1 (stereo unspecified)	103*	1	-3	0.51	17	-3	25
Brc1ccc(Oc2ncc(CN3CCN(c4ccccc4)CC3)s2)cc1	-21	2	-1	-0.01	1	-4	x
Cc1ccc(C2(c3ccc(C)cc3)CC2C(=O)Nc2ccc([N+](=O)[O-])cc2O)cc1 (stereo unspecified)	107*	18	4	-1.2	55*	100*	78*
Cn1nc(-c2ccc(C(=O)Nc3ccc(F)cc3)cc2)c2ccccc2c1=O	101*	-2	-3	-0.63	1	3	48
COc1ccc(C(=O)On2c(-c3ccc(Br)cc3)nc3ccccc3c2=O)cc1	105*	3	9	-0.58	-18	-8	69
COc1cccc(N(C(=O)CS(=O)CC(=O)Nc2ccc(F)cc2)C(C(=O)NC2CCCCC2)c2cccs2)c1 (stereo unspecified)	100*	1	-6	0.15	-5	25	51
COc1ccc(O)c(-c2cc(-c3ccccc3[N+](=O)[O-])[nH]n2)c1	-11	6	1	-0.63	-8	17	x
COc1ccc(/C=N/NC(=O)COc2ccccc2-c2ccccc2)cc1	106*	1	9	1.7	-15	8	11
N#CC1=C(N)N2C(=C(C#N)C1c1ccc(Br)cc1)Nc1ccccc12 (stereo unspecified)	106*	4	10	-0.74	-1	18	94*
CSCC[C@H](NC(=O)OC(C)(C)C)c1nnc(SCc2cccc(F)c2)o1	64	-2	8	-0.34	14	18	x
CCN1/C(=C/C=C/C=C/c2sc3ccccc3[n+]2CC)Sc2ccccc21	104*	10	-8	-2.4	58*	100*	119*
C=C(C)Cn1c(N2CCC(Cc3ccccc3)CC2)nc2c1c(=O)[nH]c(=O)n2C	99*	2	0	0.72	38	78*	125*
O=C(c1cc(COc2ccc(F)c(F)c2)on1)N1CCN(C2CCCCC2)C(=O)C1	x	1	-3	x	-12	x	x
COc1ccc(O)c(CNn2c(-c3ccc(Br)cc3)nc3ccccc3c2=O)c1	10	4	-1	0.46	0	35	x
CSc1nnc(-c2sc3cc(Cl)ccc3c2Cl)n1C	-8	5	6	0.32	-2	9	x
CC(=O)NS(=O)(=O)c1ccc(NC(=O)C(Sc2ccccc2)c2ccccc2)cc1 (stereo unspecified)	18	0	1	0.22	-13	-12	x
O=C(CCCN1C(=O)c2cccc3cccc(c23)C1=O)NCc1cccs1	-6	1	-2	1.2	4	-5	x
COc1cc2nc(CSc3nc(-c4ccc(F)cc4)cs3)[nH]c(=O)c2cc1OC	105*	1	-3	-0.62	-3	6	51
COc1ccc(Cl)cc1C(=O)NCCCN1CCOCC1	x	1	-2	x	-2	x	x
Cn1c(=O)n(CCOc2ccc(Cl)cc2Cl)c2ccccc21	98*	1	0	-0.75	1	-1	71*
CC(C)NC(=O)c1ccccc1NC(=O)/C=C/c1cccc([N+](=O)[O-])c1	107*	0	26	0.014	8	29	111*
S=c1[nH]nc(C2CCCCC2)n1/N=C/C(Cl)=C\c1ccccc1	102*	0	6	-2.1	-79	13	29
O=C(COC(=O)/C=C/C(=O)OCC(=O)NC12CC3CC(CC(C3)C1)C2)NC12CC3CC(CC(C3)C1)C2	105*	32	3	-1.3	-10	-2	-12
CC(C)CCN=Cc1c(O)n(-c2ccccc2)c(=O)c2ccccc12	45	0	0	0.11	14	21	x
SMILES	CHOP inh	CHOP UPR activ	UPR XBP1 act	Dynein cargo inh	T cruzi inh	Lmaj promast	CHOP inh conf
Cc1ccc(NC(c2ccccc2)c2nc3ccccc3[nH]c2=O)cc1 (stereo unspecified)	102*	2	-4	-0.61	19	x	10
S=c1[nH]nc(C2CCCCC2)n1/N=C/c1ccccc1Br	x	-2	-4	x	-5	x	x
O=C(N=Nc1c(O)n(Cc2ccccc2)c2ccccc12)c1cc2ccccc2cc1O	106*	x	x	-0.31	1	9	95*
CCOc1cc(N2CCOCC2)c(OCC)cc1NC(=O)COC(=O)/C=C/c1ccc(OC(F)F)cc1	x	3	0	x	-5	x	x
O=C(COc1ccc(Cl)cc1)N(Cc1ccccc1)c1nc(-c2ccccc2)cs1	103*	3	6	0.019	8	-2	54
O=C(Nc1ccc(F)cc1)NC1CCCc2ccccc21 (stereo unspecified)	x	-3	-2	x	16	x	x
CN1CCN(C(=O)c2cc(Cl)ccc2NC(=O)c2ccc(Cl)cc2Cl)CC1	x	1	-2	x	-7	x	x
CCn1c(=O)c(C(=O)CN2CCCc3ccccc32)c(N)n(Cc2ccccc2)c1=O	97*	4	0	-0.7	54	26	13
Cc1nn(-c2ccccc2)c2c1C(c1ccc(F)cc1F)C(C#N)=C(N)O2 (stereo unspecified)	99*	-1	6	-0.96	12	22	17
CCC(C)(C)NC(=O)C(c1cccn1C)N(C(=O)Cn1nnc2ccccc21)c1ccc(F)cc1 (stereo unspecified)	96*	-1	3	0.83	27	2	79*
CCC(C)Sc1nc2c(c(=O)[nH]c(=O)n2C)n1Cc1ccc(Cl)cc1 (stereo unspecified)	98*	-1	6	-0.58	22	0	103*
COc1ccc(CNCC2COc3ccccc3O2)cc1 (stereo unspecified)	x	1	4	x	20	x	x
COCCN1CC(=O)N(c2cccc(C)c2C)C(c2ccc(Cl)cc2)C1=O (stereo unspecified)	7	1	-2	-0.077	12	0	x
COc1ccc(C(=O)Nc2nnc(-c3ccco3)s2)cc1	107*	-7	-10	0.56	-3	19	73*
CC1=NOC(=O)/C1=C\c1ccc(-c2ccc(Cl)c(C(=O)O)c2)o1	4	-1	-4	-0.57	0	-5	x
O=C(CCn1cnc(-c2ccccc2)c1-c1ccccc1)N/N=C/c1ccc(O)cc1	4	0	-3	0.32	-3	0	x
Cc1cc(C)c(C)c(OCc2nc(-c3cccnc3)no2)c1	97*	-1	-3	3.1	-13	1	35
